A short description of test [1]: inhibitors of TNFa-induced NFkB p65 translocation, primary screen, imaging, HUVEC, MLSMR starter and 10KST1 sets (AID 438;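 active = inhibition above 20% together with a positive visual image hit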;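 note: compound added about 3h40 before a 20 min TNFalpha stimulation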;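 for inhibition: signal is the nuclear over cytoplasmic p65 intensity ratio per well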). As to conditions: HUVEC TNFa-induced p65 nuclear translocation; cell count: measured here: nuclei count (cytotoxicity indicator), at 2.08 µM; inhibition: at 2 µM, stronger effect = higher value, 0% TNFa-plus-vehicle, 100% no-TNFa wells.
The nature of test [2]: inhibitors of mutant huntingtin aggregation, primary screen, imaging, exon1htt(103Q)mCFP cells, high-content imaging (AID 483;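 active = visual image review flags a hit and inhibition of aggregation exceeds 20%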;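 note: compound exposure lasted 3 days before fixation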;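 for nuclei count: percent of the per-plate median nuclei count of sample wells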). As to conditions: exon1htt(103Q)mCFP cell line, aggregate imaging, at 2 µM; inhibition of aggregation: stronger effect = higher value; nuclei count: measured here: cell count, toxicity.
The nature of test [3]: inhibitors of E-selectin induction by TNFa, primary screen, imaging, HUVEC, immunofluorescence, MLSMR starter and 10KST1 sets (AID 487;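 active = visually confirmed hit in the image check and inhibition above 20%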;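 for inhibition: signal is fraction of cell area covered by stained E-selectin grains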;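 for nuclei count: 100% = median nuclei count of all wells on the same plate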). As to conditions: HUVEC TNFalpha-induced E-selectin immunofluorescence imaging, at 2 µM; inhibition: stronger effect = higher value; nuclei count: measured here: cell number, toxicity.
The target in test [4] is Voltage-gated potassium channel subunit beta-2 (Rattus norvegicus) (UniProt P62483). The test can be described thus: KvBeta enzyme negative modulators, primary screen, biochemical, NADPH fluorescence (AID 622;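 active = fluorescence slope higher than the sample average by over 3 SD, cut at about -0.22 in these data, passing the limit was not always enough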;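 note: slope of raw intensity against log time taken from 70 to 1610 s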). Conditions: recombinant KvBeta, 4-cyanobenzaldehyde reduction, at 10 µM, stronger effect = higher value.
The target is the same in test [5]. In words: KvBeta positive modulators, primary screen, biochemical, NADPH fluorescence (AID 623).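 Note: fluorescence intensity change per second fitted from 20 to 320 s.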 As to conditions: Recombinant KvBeta, NADPH fluorescence decrease slope, 10 min; at 10 µM; stronger effect = lower value.
Test [6] concerns the target Muscarinic acetylcholine receptor M4 (Homo sapiens) (UniProt P08173). The test can be described thus: compounds altering M4/GIRK thallium flux, either direction, primary screen, M4 allosteric agonist project, cell-based, HEK293 M4/GIRK, BTC-AM (AID 625;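 active = fluorescence slope after compound addition differing from the mean of all tested samples at 99.7% confidence, mostly higher but some lower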;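 note: thallium influx through GIRK channels coupled to M4 in HEK293 cells with BTC-AM dye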). Conditions: at 10 µM, actives lie on both sides. Put shortly:
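Material: HEK293 cells with M4 receptor and GIRK channels; Times: cells overnight at 37 °C, BTC-AM loading 1 h, reads 2 min total; Technique: kinetic BTC-AM fluorescence sampled at 1 Hz, 10 s pre-addition baseline; Read-out basis: slope over 15–24 s of trace normalized to starting intensity; Controls: carbachol positive, DMSO negative.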

Test [7] is described as follows: inhibitors of Sendai virus-induced IRF3 signaling, primary screen, TLR/RLR signaling modifier project, cell-based, Sendai virus stimulus, luciferase, 10K MLSCN set (AID 602276;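 active = inhibition at or above 50% at 10 µM; inactive = inhibition below 50%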;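 note: firefly luciferase from ISG56 promoter only with Renilla not read in this screen; 0% = Sendai virus plus DMSO and 100% = medium plus DMSO without virus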). As to conditions: HEK293 RL24 IRF3 luciferase reporter, at 10 µM, stronger effect = higher value.
The nature of test [8]: inhibitors of poly I:C-induced TLR3 signaling, primary screen, cell-based, poly I:C stimulus, luciferase, 10K MLSCN set (AID 602277;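 active = inhibition of the reporter signal at or above 50%; inactive = inhibition below 50%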). As to conditions: HEK293-TLR3 RL24 IRF3 luciferase reporter, at 10 µM, stronger effect = higher value.

Calls of active or inactive are those of the source.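 Rule for the calls, unless noted: active = NADPH fluorescence slope more negative than the mean of all samples by about 3 SD, 99.7% confidence; inactive = the rest.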

Chain of Muscarinic acetylcholine receptor M4 (Homo sapiens) (P08173 whole entry, looked up): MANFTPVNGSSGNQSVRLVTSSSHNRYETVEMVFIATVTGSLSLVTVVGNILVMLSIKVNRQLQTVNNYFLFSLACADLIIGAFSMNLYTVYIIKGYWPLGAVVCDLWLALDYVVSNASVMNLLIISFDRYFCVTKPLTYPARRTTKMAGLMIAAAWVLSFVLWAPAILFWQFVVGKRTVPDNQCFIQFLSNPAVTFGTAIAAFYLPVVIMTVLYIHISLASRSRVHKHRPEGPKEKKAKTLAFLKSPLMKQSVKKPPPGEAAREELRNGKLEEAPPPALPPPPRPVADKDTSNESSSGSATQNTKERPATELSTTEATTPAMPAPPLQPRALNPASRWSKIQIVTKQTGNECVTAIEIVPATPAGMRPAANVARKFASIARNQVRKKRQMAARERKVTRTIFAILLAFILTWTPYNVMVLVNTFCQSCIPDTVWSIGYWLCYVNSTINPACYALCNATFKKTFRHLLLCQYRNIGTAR
Chain of Voltage-gated potassium channel subunit beta-2 (Rattus norvegicus) (P62483 whole entry, looked up): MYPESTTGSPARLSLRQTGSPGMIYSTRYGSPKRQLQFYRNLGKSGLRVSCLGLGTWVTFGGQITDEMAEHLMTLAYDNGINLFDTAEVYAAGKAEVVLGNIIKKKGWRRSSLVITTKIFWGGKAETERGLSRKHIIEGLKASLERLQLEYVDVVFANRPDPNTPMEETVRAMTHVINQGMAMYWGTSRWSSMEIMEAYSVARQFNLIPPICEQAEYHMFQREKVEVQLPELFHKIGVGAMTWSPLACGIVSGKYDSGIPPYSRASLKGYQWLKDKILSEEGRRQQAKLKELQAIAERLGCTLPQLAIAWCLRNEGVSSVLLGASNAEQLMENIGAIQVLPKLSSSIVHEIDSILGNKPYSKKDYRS

In the case of `O=C(CN1C(=O)CC(c2ccco2)Sc2ccccc21)Nc1ccc2c(c1)OCCO2` (centres undefined), the cell count in test [1] came out at 809. Also, the inhibition in test [1] was -2.8% (inactive); in test [3] it was -69.7% (inactive); in test [7], 14.9% (inactive); in test [8], 9.54% (inactive). The inhibition of aggregation in test [2] is -218% (inactive). The results for the nuclei count in test [2] and in test [3] were 99.6% and 105%, respectively. In addition, the values for the fluorescence slope in test [4] and in test [6] were -0.459 (inactive) and 0.0054 (inactive), respectively. The NADPH fluorescence slope in test [5] is -1.9e-05 (inactive).

With `CCOC(=O)N1CCN(S(=O)(=O)c2cc(C)c(C)cc2C)CC1`, in test [1], the cell count amounted to 373. In addition, the inhibition is 2.8% (inactive) in test [1], -69.5% (inactive) in test [3], 13.4% (inactive) in test [7] and 20.2% (inactive) in test [8]. The inhibition of aggregation in test [2] was -7.2% (inactive). Besides, the nuclei count in test [2] worked out at 99.3%; in test [3], 137%. Moreover, the fluorescence slope in test [4] was -0.459 (inactive); in test [6], 0.00447 (inactive). For the same compound, the NADPH fluorescence slope in test [5] was -1.8e-05 (inactive).

For `CCOC(=O)c1c(C)[nH]c(C=Nc2ccccc2)c1O`, the cell count in test [1] stood at 666. For the same compound, the inhibition in test [1] was 4.3% (inactive); in test [3] it was -28.4% (inactive); in test [7], -11% (inactive); in test [8], -41.4% (inactive). The inhibition of aggregation in test [2] was 12.6% (inactive). In addition, the nuclei count in test [2] is 88.7%; in test [3] it was 103%. Moreover, the fluorescence slope was -0.598 (inactive) in test [4] and 0.00349 (inactive) in test [6]. Also, in test [5], the NADPH fluorescence slope is 5.5e-06 (inactive).

In the case of `CCOC(=O)c1nnn(-c2nonc2N)c1CN1CCc2ccccc2C1`, in test [1], the cell count worked out at 200. Besides, the inhibition was -3.9% (inactive) in test [1], -18.4% (inactive) in test [3], 6.68% (inactive) in test [7] and 24.5% (inactive) in test [8]. The inhibition of aggregation in test [2] is -11.1% (inactive). The figures for the nuclei count in test [2] and in test [3] were 80.6% and 108%, respectively. For the same compound, the fluorescence slope in test [4] was -0.45 (inactive); in test [6] it was 0.00671 (inactive). The NADPH fluorescence slope in test [5] was 4.7e-05 (inactive).

For the compound `O=C(NCc1nnc(SCC(=O)N2CCCCCC2)o1)c1ccco1`, the cell count in test [1] was determined as 595. Besides, the inhibition in test [1] is -15.7% (inactive); in test [3], -52.2% (inactive); in test [7], 6.86% (inactive); in test [8] it was 11% (inactive). Moreover, the inhibition of aggregation in test [2] is 12.1% (inactive). The nuclei count in test [2] turned out to be 124%; in test [3], 106%. For the same compound, the fluorescence slope in test [4] is -0.516 (inactive); in test [6] it was 0.00384 (inactive). For the same compound, the NADPH fluorescence slope in test [5] is -2.1e-05 (inactive).

For the compound `CCCCn1c(CN2CCN(c3cccc(Cl)c3)CC2)nc2c1c(=O)n(C)c(=O)n2C`, in test [1], the cell count was found to be 581. Further, the inhibition was 3.4% (inactive) in test [1], -3.3% (inactive) in test [3], 14.4% (inactive) in test [7] and -1.69% (inactive) in test [8]. The inhibition of aggregation in test [2] is 10.6% (inactive). The nuclei count in test [2] amounted to 100%; in test [3], 103%. Besides, the fluorescence slope was -0.597 (inactive) in test [4] and 0.00321 (inactive) in test [6]. Further, the NADPH fluorescence slope in test [5] is -6.6e-05 (inactive).

In the case of `COc1cc(C2c3c(oc4c(C)cc(C)cc4c3=O)C(=O)N2Cc2cccnc2)cc(OC)c1OC` (centres undefined), in test [1], the cell count is 632. Besides, the inhibition is 0.3% (inactive) in test [1], -4.3% (inactive) in test [3], -24.2% (inactive) in test [7] and 3.14% (inactive) in test [8]. Further, the inhibition of aggregation in test [2] is 7.3% (inactive). Moreover, the nuclei count in test [2] worked out at 106%; in test [3] it was 97.5%. Moreover, the values for the fluorescence slope in test [4] and in test [6] were -0.552 (inactive) and 0.0049 (inactive), respectively. In test [5], the NADPH fluorescence slope is 1.8e-05 (inactive).

Take `Cc1cc(Nc2ccccc2)n(CCC#N)n1`: the cell count in test [1] was 350. Besides, the inhibition is 1.6% (inactive) in test [1], -89.1% (inactive) in test [3], 15.7% (inactive) in test [7] and 14.3% (inactive) in test [8]. Also, the inhibition of aggregation in test [2] is -7.9% (inactive). Moreover, the nuclei count in test [2] stood at 96.4%; in test [3], 129%. In addition, the fluorescence slope in test [4] was -0.415 (inactive); in test [6] it was 0.00613 (inactive). For the same compound, in test [5], the NADPH fluorescence slope was -8.1e-05 (inactive).

Consider `C=CCn1c(Cc2csc(N)n2)nnc1SCC(=O)OCC`, for which the cell count in test [1] was determined as 313. Also, the inhibition in test [1] is -3.5% (inactive); in test [3], 25.2% (inactive); in test [7], 4.87% (inactive); in test [8], 10% (inactive). For the same compound, the inhibition of aggregation in test [2] is 18.2% (inactive). Besides, the nuclei count was found to be 86.3% in test [2] and 77.4% in test [3]. The fluorescence slope in test [4] is -0.48 (inactive); in test [6] it was 0.00546 (inactive). Moreover, the NADPH fluorescence slope in test [5] is -2.5e-05 (inactive).

For the compound `Cc1[nH]c(=O)[nH]c(=O)c1S(=O)(=O)N1c2ccc(F)cc2CCC1C` (centres undefined), in test [1], the cell count is 307. For the same compound, the inhibition in test [1] was -3.4% (inactive); in test [3], -175% (inactive); in test [7], 9.62% (inactive); in test [8] it was 21.9% (inactive). Besides, the inhibition of aggregation in test [2] is -5% (inactive). For the same compound, the nuclei count was 112% in test [2] and 96.2% in test [3]. Also, the fluorescence slope is -0.461 (inactive) in test [4] and 0.00639 (inactive) in test [6]. For the same compound, in test [5], the NADPH fluorescence slope is -3.2e-05 (inactive).

Regarding `CCCCCOC(=O)CSc1nnc(-c2cc(OC)c(OC)c(OC)c2)o1`, the cell count in test [1] was 747. Further, the inhibition in test [1] was -21.6% (inactive); in test [3], -73.6% (inactive); in test [7], 3.74% (inactive); in test [8], 10.4% (inactive). The inhibition of aggregation in test [2] was 16.3% (inactive). Moreover, the nuclei count in test [2] came to 116%; in test [3] it was 119%. Also, the values for the fluorescence slope in test [4] and in test [6] were -0.363 (inactive) and 0.00542 (inactive), respectively. The NADPH fluorescence slope in test [5] is -3.4e-05 (inactive).

As to `Cc1nc(NC2=NCN(CCc3ccccc3)CN2)nc2c(C)cccc12`, the cell count in test [1] amounted to 428. In addition, the inhibition was 46.4% (active) in test [1], -18.7% (inactive) in test [3], 27.7% (inactive) in test [7] and 28.3% (inactive) in test [8]. Also, the inhibition of aggregation in test [2] was -2.2% (inactive). For the same compound, the nuclei count in test [2] amounted to 79.5%; in test [3], 104%. The fluorescence slope was -0.457 (inactive) in test [4] and 0.0048 (inactive) in test [6]. The NADPH fluorescence slope in test [5] is -1.3e-05 (inactive).

Take `Cn1c(=O)c2ccccc2n(Cc2ccccc2F)c1=O`: in test [1], the cell count was found to be 254. Also, the inhibition in test [1] is -8.1% (inactive); in test [3], -51.8% (inactive); in test [7], 1.3% (inactive); in test [8], 65.6% (active). In addition, in test [2], the inhibition of aggregation was 8.7% (inactive). Besides, the nuclei count stood at 74.6% in test [2] and 73.9% in test [3]. For the same compound, the results for the fluorescence slope in test [4] and in test [6] were -0.451 (inactive) and 0.00416 (inactive), respectively. Moreover, in test [5], the NADPH fluorescence slope is -7.1e-05 (inactive).

As for `Cc1cc(=O)oc2ccc(OCC(=O)N3CCC(C)CC3)cc12`, the cell count in test [1] was found to be 400. In addition, the inhibition is -3.9% (inactive) in test [1], -41.1% (inactive) in test [3], 17.3% (inactive) in test [7] and 8.48% (inactive) in test [8]. Also, in test [2], the inhibition of aggregation was -30.5% (inactive). The nuclei count in test [2] stood at 103%; in test [3], 104%. Besides, the fluorescence slope in test [4] is -0.567 (inactive); in test [6], 0.00366 (inactive). Also, in test [5], the NADPH fluorescence slope is -4.1e-05 (inactive).

The values are drawn from PubChem BioAssay.
